The text below walks through data of ChEMBL document CHEMBL1135616, “Synthesis of novel 4,1-benzoxazepine derivatives as squalene synthase inhibitors and their inhibition of cholesterol synthesis” (J Med Chem, 2002).

Assay [1] addresses T1, Squalene synthase (Homo sapiens, UniProt P37268).
T1 sequence (P37268 whole entry): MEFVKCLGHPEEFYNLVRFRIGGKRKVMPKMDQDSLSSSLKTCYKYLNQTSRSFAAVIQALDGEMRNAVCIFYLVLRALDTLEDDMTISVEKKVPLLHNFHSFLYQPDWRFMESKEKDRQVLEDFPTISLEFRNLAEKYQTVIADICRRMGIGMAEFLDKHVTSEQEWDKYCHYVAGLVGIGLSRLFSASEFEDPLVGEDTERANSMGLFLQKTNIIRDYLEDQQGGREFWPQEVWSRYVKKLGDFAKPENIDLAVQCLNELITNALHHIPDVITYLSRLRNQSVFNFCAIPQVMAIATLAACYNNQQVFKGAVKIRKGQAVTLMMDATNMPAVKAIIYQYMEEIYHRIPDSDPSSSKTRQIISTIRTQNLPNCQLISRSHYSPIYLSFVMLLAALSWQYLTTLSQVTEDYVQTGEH
In words: Inhibition of squalene synthase from human hepatoma cells (HepG2). Summed up: (§1)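 Enzyme source: microsomes from HepG2 cells grown in DMEM/10% FBS, sonicated in phosphate/nicotinamide/MgCl2 buffer. Reaction contained 5 µM [1-3H]FPP, 1 mM NADPH, 5 mM MgCl2, 6 mM glutathione, 100 mM potassium phosphate pH 7.4, 2% DMSO final, 0.8 µg protein. Run 45 min at 37 °C. Chloroform-extracted [3H]squalene counted. IC50 from one run in duplicate.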

Assay [2] has as its system Rattus norvegicus. As to the kind of experiment: In vivo inhibition of sterol synthesis in rats following 10 mg/kg p.o. The format is functional. As to conditions: for inhibition in vivo at 10 mg/kg: Rattus norvegicus, po. Summed up: (§2)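 Oral dosing of 6-week-old male Wistar rats with test compound suspended in 0.5% methylcellulose. [14C]acetate (50 μCi/kg) given iv 1 h after the dose; animals killed 1 h later. Livers saponified and extracted with petroleum ether. Sterols precipitated with 0.5% digitonin in 50% ethanol (4 h, room temperature), then counted. Result is % inhibition vs control, mean ± SD (n = 6-10), Dunnett's test.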

The subject of assay [3] is Rattus norvegicus. In words: Compound at a dose of 1 mg/kg was administered orally to 6 week old male Wistar rats and was evaluated for the inhibition of sterol synthesis. The assay is classed as functional. To be noted: route oral. Summed up:
as §2

Assay [4] is filed under the species Rattus norvegicus. In words: Concentration required for 50% inhibitory activity against cholesterol synthesis in rat liver. The assay is classed as functional. Summed up: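 In vivo hepatic sterol synthesis in 6-week-old male Wistar rats. Oral doses of 1, 3 and 10 mg/kg in 0.5% methylcellulose. [14C]acetate (50 μCi/kg) iv 1 h post-dose; killed 1 h later. Radioactivity of digitonin-precipitable liver sterols measured. ED50 is the oral dose giving 50% inhibition of sterol synthesis.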

The test system of assay [5] is Rattus norvegicus. In words: Compound at a dose of 3 mg/kg was administered orally to 6 week old male Wistar rats and was evaluated for the inhibition of sterol synthesis. To be noted: route oral. The assay is classed as functional. Summed up:
as §2

The test system of assay [6] is Rattus norvegicus. In words: Compound was evaluated in vivo for its inhibitory activity against cholesterol synthesis in rat liver. The assay is classed as functional. Summed up: as §2
In assay [7] the test system is Rattus norvegicus. As to the kind of experiment: Compound at a dose of 3 mg/kg was dministered orally to 6 week old male Wistar rats and was evaluated for the inhibition of terol synthesis. The format is functional. To be noted: route oral. Summed up: as §2
In assay [8] the target is T1, Squalene synthase. As to the kind of experiment: Inhibitory activity against squalene synthase derived from human hepatoma cells (HepG2). Summed up: as §1

As to `COc1cccc([C@H]2O[C@H](CC(=O)NCC(=O)O)C(=O)N(CC(C)(C)CO)c3ccc(Cl)cc32)c1OC`, the midpoint of inhibition on Squalene synthase [1], the IC50, lay at 15 nM. In the assay with Rattus norvegicus [2], the inhibition in vivo (usually the drop in the measured response relative to a control, in per cent) at 10 mg/kg is 14%.

Turning to `COc1cccc([C@H]2O[C@H](CC(=O)N[C@@H](C)C(=O)O)C(=O)N(CC(C)(C)CO)c3ccc(Cl)cc32)c1OC`, the IC50 (as a rule, the concentration that inhibits the measured activity by half) on Squalene synthase [1] was 21 nM. In the assay on Rattus norvegicus [2], the inhibition in vivo at 10 mg/kg came to 14%.

For `COc1cccc([C@H]2O[C@H](CC(=O)N(C)CC(=O)O)C(=O)N(CC(C)(C)CO)c3ccc(Cl)cc32)c1OC`, the midpoint of inhibition against Squalene synthase [1], the IC50, lay at 18 nM. For the same compound, the inhibition in vivo at 10 mg/kg with Rattus norvegicus [2] is -1%.

For `COc1cccc([C@H]2O[C@H](CC(=O)N3CCC(CC(=O)O)CC3)C(=O)N(CC(C)(C)CO)c3ccc(Cl)cc32)c1OC`, the IC50 on Squalene synthase [1] was 45 nM. For the same compound, in the assay with Rattus norvegicus [2], the inhibition in vivo at 10 mg/kg stood at 77%. For the same compound, the Inhibition (in general, how much of the control response was suppressed) in the assay on Rattus norvegicus [2] (route oral, 10 mg/kg) is given as 64%. Further, the inhibition in vivo at 1 mg/kg with Rattus norvegicus [3] was determined as 11%. Moreover, it took a dose of 6.8 mg/kg to reach the 50% effect level in the assay filed under Rattus norvegicus [4] (ED50). The inhibition in vivo at 3 mg/kg in the assay on Rattus norvegicus [5] was found to be 20%.

As for `COc1cccc([C@H]2O[C@H](CC(=O)N3CCC(C(=O)O)CC3)C(=O)N(CC(C)(C)CO)c3ccc(Cl)cc32)c1OC`, the inhibition in vivo at 10 mg/kg in the assay on Rattus norvegicus [2] amounted to 26%.

In the case of `CCC(=O)OCC(C)(C)CN1C(=O)[C@@H](CC(=O)N2CCC(CC(=O)O)CC2)O[C@H](c2cccc(OC)c2OC)c2cc(Cl)ccc21`, it took 87 nM to reach half-maximal inhibition on Squalene synthase [1] (IC50). For the same compound, the inhibition in vivo at 10 mg/kg in the assay on Rattus norvegicus [2] was 40%.

With `COc1cccc([C@H]2O[C@H](CC(=O)NC(CC(C)C)C(=O)O)C(=O)N(CC(C)(C)CO)c3ccc(Cl)cc32)c1OC` (stereo partly specified), at Squalene synthase [1], it took 28 nM to reach half-maximal inhibition (IC50). In addition, the inhibition in vivo at 10 mg/kg in the assay on Rattus norvegicus [2] was found to be 14%.

In the case of `COc1cccc([C@H]2O[C@H](CC(=O)[O-])C(=O)N(CC(C)(C)C)c3ccc(Cl)cc32)c1OC.[Na+]`, it took a dose of 3 mg/kg to reach the 50% effect level with Rattus norvegicus [6] (ED50).

In the case of `COc1cccc([C@H]2O[C@H](CC(=O)NCCCCC(=O)O)C(=O)N(CC(C)(C)CO)c3ccc(Cl)cc32)c1OC`, the IC50 at Squalene synthase [1] stood at 38 nM. In addition, the inhibition in vivo at 10 mg/kg in the assay on Rattus norvegicus [2] came to 50%.

Compound `COc1cccc([C@H]2O[C@H](CC(=O)N3CCC(CCC(=O)O)CC3)C(=O)N(CC(C)(C)CO)c3ccc(Cl)cc32)c1OC` returned an IC50 at Squalene synthase [1] of 61 nM. For the same compound, the inhibition in vivo at 10 mg/kg with Rattus norvegicus [2] was determined as 76%.

In the case of `COc1cccc([C@H]2O[C@H](CC(=O)NCCC(=O)O)C(=O)N(CC(C)(C)CO)c3ccc(Cl)cc32)c1OC`, inhibition on Squalene synthase [1] was half-maximal at 15 nM (IC50). In the assay with Rattus norvegicus [2], the inhibition in vivo at 10 mg/kg amounted to 19%.

As to `COc1cccc([C@H]2O[C@H](CC(=O)N3CCC(CC(=O)O)CC3)C(=O)N(CC(C)(C)COC(C)=O)c3ccc(Cl)cc32)c1OC` [LAPAQUISTAT ACETATE], the IC50 against Squalene synthase [1] was determined as 78 nM. Further, the inhibition in vivo at 3 mg/kg in the assay with Rattus norvegicus [7] was determined as 42%. In addition, in the assay on Rattus norvegicus [2], the inhibition in vivo at 10 mg/kg amounted to 81%. In addition, the inhibition in vivo at 1 mg/kg in the assay with Rattus norvegicus [3] worked out at 31%. For the same compound, in the assay listed under Rattus norvegicus [4], the 50% effect level (ED50) was put at a dose of 2.9 mg/kg.

In the case of `COc1cccc([C@H]2O[C@H](CC(=O)N[C@H](C)C(=O)O)C(=O)N(CC(C)(C)CO)c3ccc(Cl)cc32)c1OC`, the half-maximal inhibitory concentration (IC50) against Squalene synthase [1] amounted to 18 nM. In addition, the inhibition in vivo at 10 mg/kg in the assay with Rattus norvegicus [2] was determined as 31%.

On Squalene synthase [1], `COc1cccc([C@H]2O[C@H](CC(=O)NCCCC(=O)O)C(=O)N(CC(C)(C)CO)c3ccc(Cl)cc32)c1OC` yielded an IC50 of 32 nM. Further, the inhibition in vivo at 10 mg/kg in the assay on Rattus norvegicus [2] was 59%.

`COc1cccc([C@H]2O[C@H](CC(=O)N3CCC(CCCC(=O)O)CC3)C(=O)N(CC(C)(C)CO)c3ccc(Cl)cc32)c1OC` registered a concentration for half-maximal inhibition (IC50) on Squalene synthase [1] of 70 nM. For the same compound, the inhibition in vivo at 10 mg/kg in the assay on Rattus norvegicus [2] is 87%.

As to `COc1cccc([C@H]2O[C@H](CC(=O)N3CCC(CC(=O)O)CC3)C(=O)N(CC(C)(C)COC(=O)C(C)C)c3ccc(Cl)cc32)c1OC`, in the assay with Rattus norvegicus [2], the inhibition in vivo at 10 mg/kg is 34%. Further, the IC50 against Squalene synthase [8] stood at 89 nM.

For `CCCC(=O)OCC(C)(C)CN1C(=O)[C@@H](CC(=O)N2CCC(CC(=O)O)CC2)O[C@H](c2cccc(OC)c2OC)c2cc(Cl)ccc21`, it took 93 nM to reach half-maximal inhibition at Squalene synthase [1] (IC50). Also, the inhibition in vivo at 10 mg/kg in the assay with Rattus norvegicus [2] was 30%.

For `COc1cccc([C@H]2O[C@H](CC(=O)N3CCC(CC(=O)O)CC3)C(=O)N(CC(C)(C)COCOC(=O)C(C)(C)C)c3ccc(Cl)cc32)c1OC`, the inhibition in vivo at 10 mg/kg in the assay with Rattus norvegicus [2] stood at 43%. This compound showed an IC50 against Squalene synthase [8] of 471 nM.
